Laboratory results from publication PMC7655718 (The Journal of antibiotics, 2020).
≈ marks a conversion by molar mass, not a printed value. Like-named read-outs stand apart in the source and are kept apart here.

Assays:
[1] = test system: S. aureus ATCC 25923 (Sa23); test: MIC, microdilution with resazurin; assay type: cell-based; settings: Staphylococcus aureus, ATCC25923, read-out: MIC Sa23
Outline: (§1)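 Compounds dissolved in DMSO at 2 mg/mL. Overnight blood-agar colonies were suspended in PBS to 0.5 McFarland, then diluted in Mueller Hinton broth to about 1x10^6 cfu/mL with resazurin (1:1000 of 0.1% w/v stock). Twofold DMSO dilutions were added 1:40, giving 50 to 0.4 μg/mL at 2.5% DMSO. Incubation was 35 °C for 16-20 h. Blue/non-turbid wells counted as inhibited, pink/turbid as grown.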

[2] = test system: B. subtilis ATCC 6623 (Bs); test: MIC, microdilution with resazurin; assay type: cell-based, Bacillus subtilis; settings: Bacillus subtilis, ATCC6623, read-out: MIC Bs
[3] = test system: S. epidermidis 700296 (Se); test: MIC, microdilution with resazurin; assay type: cell-based; settings: Staphylococcus epidermidis, read-out: MIC Se
Outline: as §1

[4] = test system: A. baumannii ATCC 747 (Ab47); test: MIC, microdilution with resazurin; assay type: cell-based, Acinetobacter baumannii; settings: Acinetobacter baumannii, ATCC747, read-out: MIC Ab47
Outline: as §1

[5] = test system: S. aureus ATCC 700699 (Sa99); test: MIC, microdilution with resazurin; assay type: cell-based; settings: Staphylococcus aureus, ATCC700699, read-out: MIC Sa99
Outline: as §1

[6] = test system: S. aureus ATCC 33599 (MRSA); test: BacLight membrane permeability assay; assay type: cell-based, Staphylococcus aureus; settings: versus positive control vancomycin
[7] = test system: S. aureus ATCC 33591 (Sa91); test: MIC, microdilution with resazurin; assay type: cell-based; settings: Staphylococcus aureus, ATCC33591, read-out: MIC Sa91
Outline: as §1

[8] = test system: tested A. baumannii strains; test: MIC, text summary over A. baumannii strains; assay type: cell-based, Acinetobacter baumannii
Outline: as §1

[9] = test system: A. baumannii ATCC 19606 (type strain, Ab06); test: MIC and MBC; assay type: cell-based, Acinetobacter baumannii; settings: Acinetobacter baumannii
Outline: as §1

[10] = test system: A. baumannii ATCC 19606 (Ab06); test: BacLight membrane permeability assay; assay type: cell-based, Acinetobacter baumannii; settings: Ab06, versus positive control colistin at comparable MIC
[11] = test system: S. aureus ATCC 33592 (Sa92); test: MIC, microdilution with resazurin; assay type: cell-based; settings: Staphylococcus aureus, ATCC33592, read-out: MIC Sa92
Outline: as §1

[12] = test system: tested Gram-positive bacterial strains; test: MIC, text summary over tested Gram-positive strains; assay type: cell-based
[13] = test system: S. aureus BAA-2312 (Sa12); test: MIC, microdilution with resazurin; assay type: cell-based; settings: Staphylococcus aureus, BAA2312, read-out: MIC Sa12
Outline: as §1

In the case of `O=C(O)c1ccc(-n2cc(/C=N/Nc3ccc(F)c(Cl)c3)c(-c3ccc4ccccc4c3)n2)cc1` [Compound 22], the MIC [1] is reported as 3.12 µg/mL (≈ 6.44 µM), the MIC [2] is reported as 6.25 µg/mL (≈ 12.9 µM) and the MIC [3] is reported as 3.12 µg/mL (≈ 6.44 µM). The MIC [4] was 12.5 µg/mL (≈ 25.8 µM), the MIC [5] was 0.78 µg/mL (≈ 1.61 µM) and the “membrane disruption activity, PI/SYTO-9 ratio” value [6] was “more potent membrane disruption activity than vancomycin”. For the same compound, the MIC [7] was 6.25 µg/mL (≈ 12.9 µM), the “activity against A. baumannii strains” value [8] was “moderate growth inhibitor” and the MBC ([9]; ATCC19606) was 50 µg/mL (≈ 103 µM). For the same compound, the MIC ([9]; ATCC19606) was 6.25 µg/mL (≈ 12.9 µM), the MIC ([9]; ATCC19606, read-out: MIC Ab06) was 6.25 µg/mL (≈ 12.9 µM) and the “membrane disrupting ability, PI/SYTO-9 ratio” value [10] was “better membrane disrupting ability”. For the same compound, the MIC [11] was 1.56 µg/mL (≈ 3.22 µM), the “antimicrobial activity against the tested strains” value [12] was “potent inhibitors of tested Gram-positive strains” and the MIC [13] was 3.12 µg/mL (≈ 6.44 µM).
